Active and inactive are the calls of the source.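 How the source made its calls, unless noted: active means visual image review flags a hit and inhibition of aggregation exceeds 20%; inconclusive means visual hit but inhibition at or below 20%; inactive means no hit on visual image review.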
Assays:
[1] = inhibitors of TNFa-induced NFkB p65 translocation, primary screen, imaging, HUVEC, MLSMR starter and 10KST1 sets (AID 438;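 active means inhibition above 20% together with a positive visual image hit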;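 further: compound added about 3h40 before a 20 min TNFalpha stimulation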;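 on inhibition: signal is the nuclear over cytoplasmic p65 intensity ratio per well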); settings: HUVEC TNFa-induced p65 nuclear translocation; cell count: measured here: nuclei count (cytotoxicity indicator), at 2.08 µM; inhibition: at 2 µM, stronger effect = higher value, 0% TNFa-plus-vehicle, 100% no-TNFa wells
[2] = inhibitors of mutant huntingtin aggregation, primary screen, imaging, exon1htt(103Q)mCFP cells, high-content imaging (AID 483); settings: exon1htt(103Q)mCFP cell line, aggregate imaging, at 2 µM; inhibition of aggregation: stronger effect = higher value; nuclei count: measured here: cell count, toxicity;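 further: compound exposure lasted 3 days before fixation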;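 on nuclei count: percent of the per-plate median nuclei count of sample wells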
[3] = inhibitors of E-selectin induction by TNFa, primary screen, imaging, HUVEC, immunofluorescence, MLSMR starter and 10KST1 sets (AID 487;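 active means visually confirmed hit in the image check and inhibition above 20%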;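 on inhibition: signal is fraction of cell area covered by stained E-selectin grains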;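 on nuclei count: 100% = median nuclei count of all wells on the same plate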); settings: HUVEC TNFalpha-induced E-selectin immunofluorescence imaging, at 2 µM; inhibition: stronger effect = higher value; nuclei count: measured here: cell number, toxicity
[4] = target: Voltage-gated potassium channel subunit beta-2 (Rattus norvegicus) (UniProt P62483); experiment: KvBeta enzyme negative modulators, primary screen, biochemical, NADPH fluorescence (AID 622;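 active means fluorescence slope higher than the sample average by over 3 SD, cut at about -0.22 in these data, passing the limit was not always enough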;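 further: slope of raw intensity against log time taken from 70 to 1610 s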); settings: recombinant KvBeta, 4-cyanobenzaldehyde reduction, at 10 µM, stronger effect = higher value
[5] = target: Voltage-gated potassium channel subunit beta-2 (Rattus norvegicus) (UniProt P62483); experiment: KvBeta positive modulators, primary screen, biochemical, NADPH fluorescence (AID 623;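 active means NADPH fluorescence slope more negative than the mean of all samples by about 3 SD, 99.7% confidence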;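 further: fluorescence intensity change per second fitted from 20 to 320 s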); settings: Recombinant KvBeta, NADPH fluorescence decrease slope, 10 min; at 10 µM; stronger effect = lower value
[6] = target: Muscarinic acetylcholine receptor M4 (Homo sapiens) (UniProt P08173); experiment: compounds altering M4/GIRK thallium flux, either direction, primary screen, M4 allosteric agonist project, cell-based, HEK293 M4/GIRK, BTC-AM (AID 625;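 active means fluorescence slope after compound addition differing from the mean of all tested samples at 99.7% confidence, mostly higher but some lower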;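 further: thallium influx through GIRK channels coupled to M4 in HEK293 cells with BTC-AM dye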); settings: at 10 µM, actives lie on both sides
How it was run: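 Assay system: HEK293 cells with M4 receptor and GIRK channels / Controls: carbachol and DMSO controls / Schedule: 1 h dye loading, 2 min kinetic read / Technique: kinetic fluorescence with BTC-AM dye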

[7] = inhibitors of Sendai virus-induced IRF3 signaling, primary screen, TLR/RLR signaling modifier project, cell-based, Sendai virus stimulus, luciferase, 10K MLSCN set (AID 602276;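 active means inhibition at or above 50% at 10 µM; inactive means inhibition below 50%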;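 further: firefly luciferase from ISG56 promoter only with Renilla not read in this screen; 0% = Sendai virus plus DMSO and 100% = medium plus DMSO without virus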); settings: HEK293 RL24 IRF3 luciferase reporter, at 10 µM, stronger effect = higher value
[8] = inhibitors of poly I:C-induced TLR3 signaling, primary screen, cell-based, poly I:C stimulus, luciferase, 10K MLSCN set (AID 602277;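 active means inhibition of the reporter signal at or above 50%; inactive means inhibition below 50%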); settings: HEK293-TLR3 RL24 IRF3 luciferase reporter, at 10 µM, stronger effect = higher value

Sequence of Voltage-gated potassium channel subunit beta-2 (Rattus norvegicus) (P62483 whole entry, looked up): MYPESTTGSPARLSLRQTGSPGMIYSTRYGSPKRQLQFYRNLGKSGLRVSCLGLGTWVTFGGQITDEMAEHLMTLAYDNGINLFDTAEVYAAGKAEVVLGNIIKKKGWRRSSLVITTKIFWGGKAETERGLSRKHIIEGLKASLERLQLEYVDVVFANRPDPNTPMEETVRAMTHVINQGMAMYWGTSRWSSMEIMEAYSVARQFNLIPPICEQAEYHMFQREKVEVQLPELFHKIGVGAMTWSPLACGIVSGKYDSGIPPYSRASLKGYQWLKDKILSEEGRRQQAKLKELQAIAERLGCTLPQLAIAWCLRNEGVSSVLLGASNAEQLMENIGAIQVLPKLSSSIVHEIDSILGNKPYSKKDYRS
Sequence of Muscarinic acetylcholine receptor M4 (Homo sapiens) (P08173 whole entry, looked up): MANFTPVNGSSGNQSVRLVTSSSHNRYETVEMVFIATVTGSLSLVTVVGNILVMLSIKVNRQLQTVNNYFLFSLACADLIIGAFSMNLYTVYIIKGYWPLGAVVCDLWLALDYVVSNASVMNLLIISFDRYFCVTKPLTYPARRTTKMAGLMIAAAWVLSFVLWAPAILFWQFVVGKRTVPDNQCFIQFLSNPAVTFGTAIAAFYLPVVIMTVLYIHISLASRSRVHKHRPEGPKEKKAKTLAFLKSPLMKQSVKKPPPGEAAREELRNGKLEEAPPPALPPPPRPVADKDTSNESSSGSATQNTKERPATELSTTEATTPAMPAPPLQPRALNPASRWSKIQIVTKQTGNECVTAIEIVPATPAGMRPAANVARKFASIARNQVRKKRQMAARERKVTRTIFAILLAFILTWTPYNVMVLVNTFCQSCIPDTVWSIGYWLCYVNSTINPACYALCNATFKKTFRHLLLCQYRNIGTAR

For `C=CCc1cc(C(=O)N2CCCCC2)ccc1O`, the cell count [1] was 442, the inhibition [1] was 3.4% (inactive) and the inhibition of aggregation [2] was 6.3% (inactive). The nuclei count [2] was 99.5%, the inhibition [3] was -96.3% (inactive) and the nuclei count [3] was 118%. For the same molecule, the fluorescence slope [4] was -0.523 (inactive), the NADPH fluorescence slope [5] was -0.000166 (inactive) and the fluorescence slope [6] was 0.00415 (inactive). The inhibition [7] was 5.94% (inactive) and the inhibition [8] was -14% (inactive).
For `CN(c1ccccc1)C(c1ccc(F)cc1)c1nnnn1CC1CCCO1` (centres undefined), the cell count [1] was 762, the inhibition [1] was -2.9% (inactive) and the inhibition of aggregation [2] was -1.8% (inactive). The nuclei count [2] was 100%, the inhibition [3] was -61.8% (inactive) and the nuclei count [3] was 132%. For the same molecule, the fluorescence slope [4] was -0.288 (inactive), the NADPH fluorescence slope [5] was -1.6e-05 (inactive) and the fluorescence slope [6] was 0.00686 (inactive). The inhibition [7] was 16% (inactive) and the inhibition [8] was 42.3% (inactive).
In the case of `Cc1cccn2cc(-c3ccccc3)nc12`, the cell count [1] is reported as 394, the inhibition [1] is reported as 1.7% (inactive) and the inhibition of aggregation [2] is reported as -5.2% (inactive). The nuclei count [2] was 103%, the inhibition [3] was -36.2% (inactive) and the nuclei count [3] was 89.3%. For the same molecule, the fluorescence slope [4] was -0.557 (inactive), the NADPH fluorescence slope [5] was -1.4e-05 (inactive) and the fluorescence slope [6] was 0.00519 (inactive). For the same molecule, the inhibition [7] was 2.94% (inactive) and the inhibition [8] was -39.3% (inactive).
With `Cc1ccc(C(=O)CSc2nnc(-c3cccnc3)n2N)cc1` the cell count [1] was 614, the inhibition [1] was -20.3% (inactive) and the inhibition of aggregation [2] was -15.4% (inactive). The nuclei count [2] was 89.2%, the inhibition [3] was 5.4% (inactive) and the nuclei count [3] was 95.7%. For the same molecule, the fluorescence slope [4] was -0.534 (inactive), the NADPH fluorescence slope [5] was -5.6e-05 (inactive) and the fluorescence slope [6] was 0.00446 (inactive). For the same molecule, the inhibition [7] was -0.185% (inactive) and the inhibition [8] was 51.1% (active).
With `O=C(O)CC1CCCC(c2ccccc2)C1=O` (centres undefined) the cell count [1] was 658, the inhibition [1] was -6.5% (inactive) and the inhibition of aggregation [2] was -35% (inactive). For the same molecule, the nuclei count [2] was 103%, the inhibition [3] was 108% (active) and the nuclei count [3] was 102%. For the same molecule, the fluorescence slope [4] was -0.544 (inactive), the NADPH fluorescence slope [5] was -7.4e-06 (inactive) and the fluorescence slope [6] was 0.00508 (inactive). For the same molecule, the inhibition [7] was 8.33% (inactive) and the inhibition [8] was 11.2% (inactive).
With `Cc1ccccc1CSCC(=O)c1c(N)n(C)c(=O)n(C)c1=O` the cell count [1] was 395, the inhibition [1] was 2.8% (inactive) and the inhibition of aggregation [2] was -5.9% (inactive). For the same molecule, the nuclei count [2] was 96.5%, the inhibition [3] was 34.1% (inactive) and the nuclei count [3] was 103%. For the same molecule, the fluorescence slope [4] was -0.475 (inactive), the NADPH fluorescence slope [5] was 3.9e-05 (inactive) and the fluorescence slope [6] was 0.00961 (inactive). For the same molecule, the inhibition [7] was -5.02% (inactive) and the inhibition [8] was -20.8% (inactive).
For `Cn1c(Cc2csc(N)n2)nnc1SCC(=O)NC1CCCCC1`, the cell count [1] was 662, the inhibition [1] was -3.3% (inactive) and the inhibition of aggregation [2] was -15.2% (inactive). The nuclei count [2] was 101%, the inhibition [3] was 16.6% (inactive) and the nuclei count [3] was 91%. The fluorescence slope [4] was -0.479 (inactive), the NADPH fluorescence slope [5] was 1.7e-05 (inactive) and the fluorescence slope [6] was 0.00433 (inactive). The inhibition [7] was 4.63% (inactive) and the inhibition [8] was -2.17% (inactive).
With `CC1CCCC(C(=O)OCc2ccccc2)N1` (centres undefined) the cell count [1] was 551, the inhibition [1] was -10.9% (inactive) and the inhibition of aggregation [2] was -31.2% (inactive). The nuclei count [2] was 113%, the inhibition [3] was -120% (inactive) and the nuclei count [3] was 122%. The fluorescence slope [4] was -0.389 (inactive), the NADPH fluorescence slope [5] was 3.2e-05 (inactive) and the fluorescence slope [6] was 0.00626 (inactive). For the same molecule, the inhibition [7] was 13.2% (inactive) and the inhibition [8] was 20.1% (inactive).
With `Cc1cc(C)c2oc(=O)cc(CN3CCOCC3)c2c1` the cell count [1] was 647, the inhibition [1] was 2% (inactive) and the inhibition of aggregation [2] was 4.4% (inactive). The nuclei count [2] was 87.2%, the inhibition [3] was -10.1% (inactive) and the nuclei count [3] was 99.8%. The fluorescence slope [4] was -0.551 (inactive), the NADPH fluorescence slope [5] was 2.5e-06 (inactive) and the fluorescence slope [6] was 0.00519 (inactive). The inhibition [7] was 15.5% (inactive) and the inhibition [8] was 25.5% (inactive).
For `COc1ccccc1NC1=NC2(CCCC2)N=C(N)N1`, the cell count [1] was 313, the inhibition [1] was -9.5% (inactive) and the inhibition of aggregation [2] was -26.7% (inactive). The nuclei count [2] was 115%, the inhibition [3] was 18% (inactive) and the nuclei count [3] was 124%. The fluorescence slope [4] was -0.569 (inactive), the NADPH fluorescence slope [5] was -6.5e-06 (inactive) and the fluorescence slope [6] was 0.00551 (inactive). The inhibition [7] was 7.65% (inactive) and the inhibition [8] was 19.3% (inactive).
For `CC1(C)CC(=O)c2cnc(NC(=O)CSc3nc4ccccc4o3)nc2C1`, the cell count [1] was 257, the inhibition [1] was -5.5% (inactive) and the inhibition of aggregation [2] was -24.6% (inactive). For the same molecule, the nuclei count [2] was 87.1%, the inhibition [3] was -79.9% (inactive) and the nuclei count [3] was 107%. The fluorescence slope [4] was -0.294 (inactive), the NADPH fluorescence slope [5] was -1.5e-05 (inactive) and the fluorescence slope [6] was 0.00793 (inactive). For the same molecule, the inhibition [7] was -3.99% (inactive) and the inhibition [8] was 20% (inactive).
For `C=CCOc1ccc(/C(O)=C2\C(=O)C(=O)N(CCOC)C2c2cccnc2)cc1` (centres undefined), the cell count [1] was 640, the inhibition [1] was 3.4% (inactive) and the inhibition of aggregation [2] was 14.8% (inactive). For the same molecule, the nuclei count [2] was 105%, the inhibition [3] was 4% (inactive) and the nuclei count [3] was 101%. The fluorescence slope [4] was -0.336 (inactive), the NADPH fluorescence slope [5] was -4.4e-05 (inactive) and the fluorescence slope [6] was 0.00592 (inactive). For the same molecule, the inhibition [7] was 6.88% (inactive) and the inhibition [8] was 15.7% (inactive).
For `CCOC(=O)N1CCN(C(=O)c2ccc(N3C(=O)CCC3=O)cc2)CC1`, the cell count [1] was 503, the inhibition [1] was -1.2% (inactive) and the inhibition of aggregation [2] was 0.2% (inactive). For the same molecule, the nuclei count [2] was 108%, the inhibition [3] was 15.8% (inactive) and the nuclei count [3] was 68.3%. For the same molecule, the fluorescence slope [4] was -0.266 (inactive), the NADPH fluorescence slope [5] was -2.7e-05 (inactive) and the fluorescence slope [6] was 0.00679 (inactive). The inhibition [7] was -5.15% (inactive) and the inhibition [8] was 18.1% (inactive).
In the case of `CCOC(=O)c1nnn(CC(=O)Nc2cccc(OC)c2)c1C(=O)OCC`, the cell count [1] is reported as 395, the inhibition [1] is reported as 8% (inactive) and the inhibition of aggregation [2] is reported as 20.4% (inactive). The nuclei count [2] was 89%, the inhibition [3] was -10.7% (inactive) and the nuclei count [3] was 106%. For the same molecule, the fluorescence slope [4] was -0.416 (inactive), the NADPH fluorescence slope [5] was -3.9e-05 (inactive) and the fluorescence slope [6] was 0.00731 (inactive). For the same molecule, the inhibition [7] was 9.94% (inactive) and the inhibition [8] was 14.1% (inactive).
